Compound activity: PubChem BioAssay, SRMLSC
Shown is part of a subset that was picked to be rich in hits.
Fibroblast inh – blocks proliferation of human lung fibroblasts | 85,000 compounds, 1.1% hits | LL 47 human lung fibroblast viability, ATP luminescence; hits give low values | viability, % at 10 µM | AID 719;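 active means viability at or below 50% in the single dose screen; inactive means viability above 50%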;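 further: compound exposure lasted 72 h before the ATP readout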
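Test system: LL 47 human lung fibroblasts; Quantity: 1,150 cells/well; Buffer or medium: IMEM plus 15% FBS; Dosing: tenfold compound dosing solution, DMSO at 0.1%; Timing: overnight cell rest, 72 h compound treatment at 37 °C; Detection: ATP-based CellTiter-Glo luminescent readout; Read-out basis: viability percentage against median untreated-cell control; Controls: cell-only wells, no compound.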
H69AR growth 86K – blocks growth of human H69AR lung tumor cells; H69AR lung tumor viability, ATP luminescence, 72 h; hits give low values; viability, % at 10 µM; 85,000 compounds, 6% hits;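 active means viability at or below 40%; inactive means viability above 40%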;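 further: multidrug resistant small cell line overexpressing MRP-1 efflux transporter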
HCT116 bCat-KO – beta-catenin-lacking colon tumor cell growth suppression. AID 818. 140,000 compounds, 1.5% hits. HCT116 beta-catenin knockout viability, CellTiter-Glo, 60 h; hits give low values. viability, % at 10 µM;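 active means viability at or under a set limit, the compound median less 4 SD, cut at about 6% in these data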
PTEN del growth – PTEN-deleted cell growth suppression; HCT116 PTEN-null viability, CellTiter-Glo, 60 h; hits give low values; viability, % at 10 µM; 140,000 compounds, 1.2% hits;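 active means viability at or below a set limit, 4 SD under the median of all tested compounds, cut at about 3.7% in these data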;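 further: PTEN knockout HCT116 line with beta catenin targeted HCT116 as companion control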
HUVEC inhibit – inhibitors of human endothelial cell proliferation; viability, % at 10 µM (by protocol); HUVEC proliferation, CellTiter-Glo luminescence, 72 h; hits give low values; 86,000 compounds, 1.1% hits;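 active means viability at or below 30%; inactive means viability above 30%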
Numbers stand for hits; . = inactive; / = not tested or not shown.

SMILES	Fibroblast inh	H69AR growth 86K	HCT116 bCat-KO	PTEN del growth	HUVEC inhibit
Cc1ccc2oc3c(c(=O)c2c1)C(c1cccc(O)c1)N(c1ccccn1)C3=O (configuration not stated)	.	.	.	.	.
O=C(CCS(=O)(=O)c1ccccc1)Nc1nc(-c2cccs2)cs1	/	/	.	.	/
COc1cc(CNc2ccc(O)cc2)cc(Br)c1OCc1ccccc1F	/	/	.	.	/
COc1ccc(-c2nnc(SCC(=O)Nc3ncc(C)s3)n2-c2ccccc2)cc1OC	.	17	.	.	.
CCCOP(=O)(OCCC)c1c([N+](=O)[O-])cc(C(F)(F)F)cc1[N+](=O)[O-]	18.6	39.0	.	.	11.5
O=C(CN1C(=O)C2C3c4ccccc4C(c4ccccc43)C2C1=O)Nc1ccccc1C(=O)O (configuration not stated)	/	/	.	.	/
COc1cccc(-c2nnc(NC(C)=O)o2)c1	.	.	/	/	.
Cc1ccc(C(=O)C[n+]2cc(-c3ccc(C)cc3)n3c2CCCCC3)cc1	/	/	3.5	.	/
CCOc1cc(CNCCO)cc(Br)c1OCc1ccccc1Cl	/	/	1.2	1.4	/
Cc1ccccc1NC(=O)CSCc1nc(N)nc(Nc2ccccc2C)n1	/	/	.	.	/
CCC(Sc1nc(-c2ccccc2)c(C#N)c(=O)[nH]1)C(=O)Nc1nnc(C)s1 (configuration not stated)	/	/	.	.	/
CC(=O)c1ccc(NC(=O)C2(c3ccccc3)CCOCC2)cc1	.	.	.	.	.
Cc1cccc(C(=O)NC(=S)NNC(=O)c2ccccc2Cl)c1	/	/	.	.	/
CCNC(=S)N(Cc1ccc2c(c1)OCO2)C1CC(=O)N(c2ccc(F)cc2)C1=O (configuration not stated)	/	/	.	.	/
COc1ccc(CCN(Cc2cc3cccc(C)c3[nH]c2=O)C(=O)NC2CCCCC2)cc1OC	.	.	.	.	.
O=C(N/N=C/c1ccc([N+](=O)[O-])s1)c1cccnc1	/	/	3.3	2.8	/
Cc1cc2nc(C3CCN(CC4COc5ccccc5O4)CC3)[nH]c2cc1C (configuration not stated)	.	33	.	.	5.9
COc1cccc(/C=C/C(=O)c2ccc(C)c([N+](=O)[O-])c2)c1	/	/	2.7	2.4	/
CCOc1ccc2nc(NC(=O)Nc3cccs3)sc2c1	.	35.2	.	.	.
Cc1cc(C(=O)CSc2nnc(NCc3ccccc3)s2)c(C)n1C	.	31.8	.	.	.
Cc1ccc(-c2c[n+](CC(=O)OCc3ccccc3)c3n2CCC3)cc1	/	/	.	.	/
CCOC(=O)Nc1c(C(=O)OC)[nH]c2cc(OC)ccc12	.	18	/	/	.
CCC1=Nc2cc(C(=O)NCc3ccco3)ccc2Sc2ccc(C)cc21	/	/	.	.	/
COc1ccc(CCNC(=O)c2cc(-c3cc(C)c(C)cc3O)n[nH]2)cc1OC	.	29.0	.	.	.
O=c1oc2ccccc2n1CSC1=NCCS1	.	21	.	.	.
SMILES	Fibroblast inh	H69AR growth 86K	HCT116 bCat-KO	PTEN del growth	HUVEC inhibit
COc1ccc(CCNC(=O)c2ccc(=O)[nH]n2)cc1OC	.	.	.	.	.
CSc1nc2nccc(/C=C\c3ccccc3)n2n1	/	/	4.5	.	/
COCCCNC(=O)c1sc2ncnc(N3CCc4ccccc4C3)c2c1C	.	28	.	.	.
CCOC(=O)C1=C(Nc2ccc(Br)cc2)CC(C)(O)C(C(=O)OCC)C1c1ccccc1 (configuration not stated)	/	/	.	.	/
O=C(c1ccccc1)c1c2c(cc3sc4ccccc4[n+]13)-c1cccc3cccc-2c13	/	/	2.1	2.3	/
CCCCOc1c(Cl)cc(CNC(C)(C)CO)cc1OCC	.	.	.	.	.
Cc1ccc(NC(=O)NNC(=O)Cn2nc(-c3ccccc3)c(-c3ccccc3)c(C#N)c2=O)cc1	/	/	.	/	/
COc1ccc(/C=C/C(=O)NCC(=O)N/N=C/c2cc(Br)ccc2OCc2ccccc2)cc1	.	7.4	.	.	.
COCC(C)NC(=O)CSc1nc2ccccc2n1CCc1ccccc1 (configuration not stated)	/	/	.	.	/
COC(=O)Nc1ccc(S(=O)(=O)N2c3ccccc3CCC2C)cc1 (configuration not stated)	49	16	.	.	.
CCOc1ccc(NC(C)c2cc(Cl)ccc2O)cc1 (configuration not stated)	.	.	.	.	.
COc1ccc(/C=C/C(=O)OCC(=O)Nc2cc(C(F)(F)F)ccc2Cl)cc1	/	/	.	.	/
